The test system of this series is MS2 coat protein. Put plainly: apparent Kd, MS2 coat protein; higher = weaker binding; RNA-MaP array; FMN 200 µM where present. An outline of the steps: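 On Illumina sequencing-chip clusters, designs were transcribed by stalled E. coli RNA polymerase and titrated with SNAP-549-labelled MS2 coat protein (0.7 or 1.5 nM, doubling to 3 µM), without and then with constant ligand, in 100 mM Tris-HCl pH 7.5, 80 mM KCl, 4 mM MgCl2, BSA, DTT, yeast tRNA and Tween-20. Apparent Kd is the median of filtered per-cluster curve fits to green signal normalised to red-channel RNA signal and control-cluster median Fmax.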

[1] abbreviates: designed as: OFF switch for flavin mononucleotide, no ligand.
Where [2] appears, read: ligand present: flavin mononucleotide, designed as: OFF switch for flavin mononucleotide.
The mark [3] stands for this setting: designed as: ON switch for flavin mononucleotide, no ligand.
[4] abbreviates: ligand present: flavin mononucleotide, designed as: ON switch for flavin mononucleotide.

Take “CAGAGUUGGUAAGGAUAUCCCACAUUAUUCUGACCCGUGCAAGCUACAUGAGGAUCACCCAUGUGGGAGAAGGUGCGUUAAAGA”: the apparent Kd (in general, a dissociation constant that holds for the conditions of the assay) is, setting by setting: under setting [1], 39 nM; under setting [2], 35 nM.

Regarding “UUGUUAUAUGUAGGAUAUGCGUAUUAUUAUUAGGCAGAAGGACAUGAGGAUCACCCAUGUAUGUUGUUGUUAUAUAUUAUAUAU”, the “apparent Kd” value runs as follows: under setting [1], 28.4 nM; under setting [2], 29.6 nM.

As for “CGGUGACGUGUAGGAUAUGGCGAUGGGUUUUGGCCAGAAGGACAUGAGGAUCACCCAUGUGGUAGAGGGUUGGCGGCUGCCCGU”, the “apparent Kd” value runs as follows: under setting [1], 47.4 nM; under setting [2], 181 nM.

Regarding “UUACCCUCAGUAAGGAUAUCUUUAUCUGCUGAUUUAGAGAAGGUACAUGAGGAUCACCCAUGUGCGAUUGGGCA”, the “apparent Kd” value runs as follows: under setting [1], 80.3 nM; under setting [2], 501 nM.

“UGAGCAUGAGGAUAUACUUGGCGUGCGUGAGCACGAGGUUUACAUGAGGAUCACCCAUGUAGAAGGCAUGUUCU”: the “apparent Kd” value was 18.2 nM under setting [1] and 51.6 nM under setting [2].

Turning to “GGCUACGUUUCGUAGCAGUGUCAUCGAGAAGGCCCUGACAUGAGGAUCACCCAUGUUGUUACAUGGGAGGAUAUCGAUGAUACG”, the “apparent Kd” value under setting [3] worked out at 12.1 nM and the “apparent Kd” value under setting [4] amounted to 4.96 nM.

With “GGGAGACAUGAGGAUCACCCAUGUGAAAACGUGGCAGGAUAUGCAUGGAAACCAUACUGUGCAGAAGGGCCUUGUC”, the “apparent Kd” value by setting is: under setting [3], 60.5 nM; under setting [4], 33.1 nM.

Take “UGUAUGGACAGAGGAUAUACAGAUAGGAUCUACUAUCAAACAGUCCUUACAUGAGGAUCACCCAUGUAGAAGGCUGUCCAUACU”: the “apparent Kd” value was found to be 19.4 nM under setting [1] and 85.8 nM under setting [2].

For “UUGAAUUGAAACAUGAGGAUCACCCAUGUGUCAUAGUUGACAUAGGAUAUGCUUAUACUUUUAAAGCAGAAGGAUGACGAUACU”, the “apparent Kd” value under setting [3] turned out to be 19.8 nM and the “apparent Kd” value under setting [4] stood at 7.46 nM.

On to “AAUAAACAUGAGGAUCACCCAUGUCCCACCAGCCAAGGAUAUGGGCCCGCCGCACAGGUACCAGAAGGUGGCUGCC”, for which the “apparent Kd” value is 165 nM under setting [3] and 55.7 nM under setting [4].

“UAGGUUGUCGUAGGAUAUGUAGGAUAUUCCUACAUGAGGAUCACCCAUGUUAGCAUGGAAGAAGGACAGAAGGACGAUGACCUU”: the “apparent Kd” value reads like this: under setting [3], 889 nM; under setting [4], 15.6 nM.

As to “AAUUGGAUCCAGAAGGCAUGGACGACCCGUCACAUUAACAUGAGGAUCACCCAUGUAAAAAUACAUGAGGAUAUGGAUCCUAAA”, the “apparent Kd” value by setting is: under setting [3], 41.3 nM; under setting [4], 7.43 nM.

“GGUAAGAUGCAGAAGGUGUUAGCUAGAGCUACGACAUGAGGAUCACCCAUGUACUAGAAACAGUACAAGGAUAUGCAUCUUACU”: the “apparent Kd” value worked out at 18.9 nM under setting [3] and 6.53 nM under setting [4].

In the case of “UAGGUACAUGAGGAUCACCCAUGUGAGGAUAUAGUUGAAGAUUGCGAGAGGGAGAGGACUAGAAGGCACAGUGG”, the “apparent Kd” value by setting is: under setting [1], 50.5 nM; under setting [2], 69 nM.

As to “CCCUCACAUGAGGAUCACCCAUGUCAGGAUAUCUAGUCAGAUAGUGUAGCACUAAUGAAGAGAAGGGACGUAUA”, the “apparent Kd” value reads like this: under setting [1], 18.2 nM; under setting [2], 23.9 nM.

Take “CGUAUGUCAGGAUAUGCGCGCGAUCAUUACACUCGGAAUUGGCAGAAGGGACAUGAGGAUCACCCAUGUGGCCC”: the “apparent Kd” value reads like this: under setting [1], 34.4 nM; under setting [2], 37.4 nM.

Consider “AAUAACAGAGGAUAUACUAUUUUAUGUGUUUGUUGUUUUGAACAUGAGGAUCACCCAUGUAGAAGGCUGAAUGA”, for which the “apparent Kd” value amounted to 28.8 nM under setting [1] and 30.7 nM under setting [2].

Take “AUGGAUAUCACAGGAUAUGCUAAGGAUACCUUAGCAGAAGGGUGAUCCAUCCUAUGGCUGUACAUGAGGAUCACCCAUGUGUCA”: the “apparent Kd” value under setting [3] was determined as 331 nM and the “apparent Kd” value under setting [4] was 41.4 nM.

Consider “AAAGCGUGAGGAUAUGAGGCGCCGGGCCGGUUGGUGCGGAUUCAGAAGGCACAUGAGGAUCACCCAUGUCGGUA”, for which the “apparent Kd” value by setting is: under setting [1], 41.1 nM; under setting [2], 96 nM.

Regarding “UUUCGGCAUGUAGGAUAUGGGUCCGAUUAGGAUUUAGAAGGACAUGAGGAUCACCCAUGUGCAUUUAAUUGGUCAUUACCUUUU”, the “apparent Kd” value runs as follows: under setting [1], 62.9 nM; under setting [2], 74 nM.

For the origin of these results see the EternaBench riboswitch data.
